The results in this text go back to ChEMBL document CHEMBL4118192, “BET bromodomain ligands: Probing the WPF shelf to improve BRD4 bromodomain affinity and metabolic stability” (Bioorg Med Chem, 2018).

The test system of one assay is U-251. Briefly: Growth inhibition of human U251 cells at 10 uM after 48 hrs by sulforhodamine B assay relative to control. It is filed as functional. The conditions noted are these: U-251, 48 h, read-out: GI. The procedure, abridged:
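NCI-60 human cancer cell line screen, single dose of 10 μM for 48 h. Cellular protein content read by sulforhodamine B staining; growth inhibition expressed relative to untreated control.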

In assay [1] the target is Bromodomain-containing protein 3 (Homo sapiens) (UniProt Q15059). Briefly: Inhibition of human partial length BRD3 bromodomain 1 (P24 to E144 residues) expressed in bacterial expression system assessed as residual activity at 1 uM by BROMOscan assay relative to control.
Sequence of Bromodomain-containing protein 3 (Homo sapiens) (Q15059 2-726 limits assumed): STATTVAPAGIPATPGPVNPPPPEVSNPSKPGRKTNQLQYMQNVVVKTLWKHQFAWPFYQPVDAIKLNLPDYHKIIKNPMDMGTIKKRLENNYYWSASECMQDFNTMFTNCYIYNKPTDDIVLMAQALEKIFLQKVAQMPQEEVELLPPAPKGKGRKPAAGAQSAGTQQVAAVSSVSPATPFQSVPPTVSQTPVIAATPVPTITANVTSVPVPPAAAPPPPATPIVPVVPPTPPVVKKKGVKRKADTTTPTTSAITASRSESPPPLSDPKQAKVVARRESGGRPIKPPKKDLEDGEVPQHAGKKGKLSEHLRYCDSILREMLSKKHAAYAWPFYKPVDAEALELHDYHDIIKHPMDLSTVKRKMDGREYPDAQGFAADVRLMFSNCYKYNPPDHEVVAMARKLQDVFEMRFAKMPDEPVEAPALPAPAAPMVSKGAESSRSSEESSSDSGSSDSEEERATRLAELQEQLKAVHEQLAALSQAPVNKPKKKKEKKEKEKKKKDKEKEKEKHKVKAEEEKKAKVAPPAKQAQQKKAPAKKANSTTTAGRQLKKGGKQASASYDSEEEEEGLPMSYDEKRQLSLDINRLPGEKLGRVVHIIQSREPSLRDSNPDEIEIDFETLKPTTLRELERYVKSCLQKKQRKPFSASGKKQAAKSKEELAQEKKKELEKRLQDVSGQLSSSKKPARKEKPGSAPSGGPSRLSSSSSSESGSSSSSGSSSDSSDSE

With `COc1ccccc1S(=O)(=O)Nc1ccc2c(c1)CN(C)C(=O)N2`, the inhibition of growth at 10 µM in the assay with U-251 stood at 50%.

`Cc1noc(C)c1-c1cc(O)cc(C(O)c2ccccc2)c1` (configuration not stated): the Activity in assay [1] was determined as 0.5%.
